Hits are enriched below; roughly 4.1% of the tested compounds scored in any of these assays.
APP 5'UTR act: APP 5'UTR luciferase reporter activation; SH-SY5Y APP 5'UTR luciferase reporter, luminescence; zero percent = DMSO vehicle wells; activation, % at 2 µM; hit rate 1% among 190,000;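 active means activation above a set limit, based on mean plus 3 SD of controls, cut at about 140% in these data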
STAT1 activator: increases IFN-gamma driven STAT1 reporter signal; NIH 3T3 STAT1-luciferase reporter, luminescence; 100% = IFN-gamma alone, no compound; activation (% of control), % at 5.5 µM; hit rate 2.6% among 200,000; AID 932;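 active means activation above the screen-wide mean activation plus 3 SD, cut at about 130% in these data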
NF-kB expr up: NF-kB expression increase, human neuronal cells. fold change at 12.5 µM. AID 1239. NF-kB reporter expression; active compounds read high. hit rate 1.6% among 190,000; in the data active means fold change above about 3.3
FLuc inhib CS: counter-screen for luciferase assay inhibitors: firefly luciferase inhibition. P08659. ATPLite firefly luciferase biochemical luminescence, 10 min. inhibition, % at 10 µM. hit rate 1.5% among 200,000. AID 1006;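 active means inhibition above about 50% when tested at 10 µM, limit read from the data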
Target sequence (P08659 whole entry, looked up): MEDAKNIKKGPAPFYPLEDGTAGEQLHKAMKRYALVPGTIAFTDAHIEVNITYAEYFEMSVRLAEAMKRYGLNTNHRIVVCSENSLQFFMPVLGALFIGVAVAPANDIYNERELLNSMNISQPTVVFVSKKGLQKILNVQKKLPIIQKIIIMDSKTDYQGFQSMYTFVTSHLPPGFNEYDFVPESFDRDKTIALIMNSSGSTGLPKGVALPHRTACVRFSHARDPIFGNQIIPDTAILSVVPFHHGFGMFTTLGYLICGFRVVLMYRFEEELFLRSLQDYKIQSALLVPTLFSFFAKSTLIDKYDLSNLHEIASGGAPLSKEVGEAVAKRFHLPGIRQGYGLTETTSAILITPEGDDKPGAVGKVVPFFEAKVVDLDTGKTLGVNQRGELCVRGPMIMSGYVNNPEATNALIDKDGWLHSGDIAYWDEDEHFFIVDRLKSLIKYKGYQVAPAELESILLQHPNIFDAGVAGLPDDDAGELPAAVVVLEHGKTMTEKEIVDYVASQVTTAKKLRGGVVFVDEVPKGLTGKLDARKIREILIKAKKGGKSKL
FLuc act counter: firefly luciferase counter-screen for stimulation assays; ATPlite luciferase biochemical, luminescence, 10 min; 0 = ATP-free wells, 1 = DMSO control; 200,000 tested, under 10 active; AID 1027; activation factor at 10 µM; P08659;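 active means luciferase activation factor, scaled between plate controls, of at least 2 with compound at 10 µM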
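Assay system: Luciferase/luciferin detection reagent, cell-free biochemical luciferase assay / Read-out: luciferase activation / Benchmarks: No-ATP low control, compound-free enzyme-plus-ATP high control / Medium: PBS buffer for ATP / Detection: luminescence measurement of luciferase light output / Schedule: 10 min at ambient temperature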
STAT1 act conf: confirmation of STAT1 signaling activators; shares compounds with STAT1 activator; NIH 3T3 STAT1-luciferase reporter, IFN-gamma potentiation, luminescence; 100% = IFN-gamma EC80 alone, no compound; activation (% of control), % at 5.7 µM; hit rate 97% among 1,200; AID 1262;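 active means activation above a set limit carried over from the earlier primary STAT1 screen, cut at about 140% in these data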
NFkB act STAT1ct: activates NF-kappaB, counter-screen to STAT1 activators; hit rate 43% among 1,200; shares compounds with STAT1 activator; AID 1306; activation (% of control), % at 5.7 µM; HEK293T NF-kB luciferase reporter, TNF-alpha stimulated, luminescence; 100% = TNF-alpha with vehicle only;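 active means activation above the mean of solvent-only control wells plus 3 SD, set per campaign, cut at about 130% in these data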;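 further: TNF-alpha given at a submaximal dose yielding about 80% of full reporter signal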
STAT3 act STAT1c: counter-screen for STAT1 activators: human STAT3 activation; shares compounds with STAT1 activator; U3A cells STAT3-luciferase reporter, IL-6, luminescence; cells lack STAT1; 100 = IL-6 alone, no compound effect; activation (% of control), % at 5.7 µM; hit rate 46% among 1,200;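 active means activation above the solvent-only control well mean plus 3 SD, set per plate batch, cut at about 110% in these data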;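 further: higher means more STAT3 reporter activation so hits are non-selective activators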
Of the large screens only hits and unclear results are named; the others gave an inactive call (follow-up assays come after a bar, where shown).

Cn1c(=NC(=O)c2ccccc2[N+](=O)[O-])sc2cc(S(C)(=O)=O)ccc21	APP 5'UTR act 177.9, STAT1 activator 176.9 | STAT1 act conf 248.7 | NFkB act STAT1ct inactive | STAT3 act STAT1c inactive
Clc1ccccc1OCc1nc(-c2ccncc2)no1	APP 5'UTR act 193.9, STAT1 activator 161.9, NF-kB expr up 4.09 | STAT1 act conf 184.2 | NFkB act STAT1ct inactive | STAT3 act STAT1c 116.5
Cc1cccc(Nc2n[nH]c(C)c2[N+](=O)[O-])c1	STAT1 activator 156, NF-kB expr up 3.7 | STAT1 act conf 192 | NFkB act STAT1ct inactive | STAT3 act STAT1c inactive
Cc1nc(NC(=O)c2ccc3c(c2)OCO3)ccc1Br	STAT1 activator 156, NF-kB expr up 4 | STAT1 act conf 169 | NFkB act STAT1ct inactive | STAT3 act STAT1c inactive
CN(C)C(=O)c1ccccc1-c1ccccc1	none
CCc1ccc(-c2cc(N)n(-c3ccccc3)n2)cc1	APP 5'UTR act 242, STAT1 activator 172, NF-kB expr up 11, FLuc inhib CS 82 | STAT1 act conf 195 | NFkB act STAT1ct 146 | STAT3 act STAT1c inactive
CCC(=O)NCCc1nc2cc(NC(=O)c3ccccc3OC)ccc2n1C	none
CC(=O)/C(C#N)=C1\NC(=O)C(Cc2ccc(C)c(C)c2)S1 (stereo not drawn)	none
CCN(Cc1ccccc1)c1ccc(/C=C(\C#N)c2ccccn2)cc1	STAT1 activator 167 | STAT1 act conf 197 | NFkB act STAT1ct 143 | STAT3 act STAT1c 113
O=C(CCl)Nc1ccc2c(c1)OCO2	none
Clc1ccc2nc(C3CCN(Cc4ccccc4)CC3)[nH]c2c1	none
S=c1[nH]ncn1/N=C/c1ccc(Br)cc1	none
O=C(O)/C=C/C(=O)NC1CC1	none
O=C(NC1=NCCS1)c1csc2ccccc12	STAT1 activator 152.4, NF-kB expr up 6.84, FLuc inhib CS 55.0 | STAT1 act conf 199.5 | NFkB act STAT1ct inactive | STAT3 act STAT1c 118.2
O=C(Nc1ccccc1-c1nc2ccccc2s1)c1ccco1	none
Cc1cc(C(=O)NCCCn2ccnc2)sc1-c1ccccc1	none
COc1ccc2nc3oc(C(=O)N4CCCCC4)cc3cc2c1	STAT1 activator 179, NF-kB expr up 6.4 | STAT1 act conf 206 | NFkB act STAT1ct 136 | STAT3 act STAT1c inactive
COc1ccc(-c2ccn(-c3cccc(F)n3)n2)cc1	APP 5'UTR act 138, STAT1 activator 154 | STAT1 act conf 178 | NFkB act STAT1ct inactive | STAT3 act STAT1c 122
O=C(Nc1nc2c(s1)C(=O)CCC2)c1ccccc1	APP 5'UTR act 148, STAT1 activator 153, FLuc inhib CS 66 | STAT1 act conf 185 | NFkB act STAT1ct inactive | STAT3 act STAT1c inactive
C/C(=N/NC(=O)c1cccs1)c1cccc(N)c1	none
CCOC(=O)c1cnc2c(C)c(Cl)ccc2c1Nc1ccc(S(=O)(=O)Nc2ncccn2)cc1	none
O=C(Nc1nnc(C23CC4CC(CC(C4)C2)C3)s1)c1ccco1	STAT1 activator 151.7 | STAT1 act conf 190.3 | NFkB act STAT1ct inactive | STAT3 act STAT1c 120.2
O=C(O)c1ccc(NC(=O)c2cn(-c3ccccc3)nc2-c2ccc(Br)cc2)cc1	none
Cn1c(C(=O)Nc2ccc3c(c2)OCO3)cc2sccc21	APP 5'UTR act 153.3, STAT1 activator 193.0, NF-kB expr up 8.88, FLuc inhib CS 53.2 | STAT1 act conf 210.4 | NFkB act STAT1ct 146.7 | STAT3 act STAT1c 141.6
COc1ccc(-c2csc(NC(=O)c3ccco3)n2)cc1	APP 5'UTR act 137.4, STAT1 activator 153.0, NF-kB expr up 4.15 | STAT1 act conf 164.2 | NFkB act STAT1ct inactive | STAT3 act STAT1c inactive
